Measurements from ChEMBL document CHEMBL2021878, “Discovery of Potent Dual PPARα Agonists/CB1 Ligands” (ACS Med Chem Lett, 2011).
Active and inactive are the calls of the source. The rule behind the calls is not given here.

What was measured:
[1] = molecular target: T1, Peroxisome proliferator-activated receptor alpha (Homo sapiens, UniProt Q07869); test: Agonist activity at human PPARalpha expressed in MCF7 cells co-transfected CPTI DR1-type RE after 16 hrs by luciferase reporter gene assay; type: functional, cell-based
T1 sequence (Q07869 whole entry): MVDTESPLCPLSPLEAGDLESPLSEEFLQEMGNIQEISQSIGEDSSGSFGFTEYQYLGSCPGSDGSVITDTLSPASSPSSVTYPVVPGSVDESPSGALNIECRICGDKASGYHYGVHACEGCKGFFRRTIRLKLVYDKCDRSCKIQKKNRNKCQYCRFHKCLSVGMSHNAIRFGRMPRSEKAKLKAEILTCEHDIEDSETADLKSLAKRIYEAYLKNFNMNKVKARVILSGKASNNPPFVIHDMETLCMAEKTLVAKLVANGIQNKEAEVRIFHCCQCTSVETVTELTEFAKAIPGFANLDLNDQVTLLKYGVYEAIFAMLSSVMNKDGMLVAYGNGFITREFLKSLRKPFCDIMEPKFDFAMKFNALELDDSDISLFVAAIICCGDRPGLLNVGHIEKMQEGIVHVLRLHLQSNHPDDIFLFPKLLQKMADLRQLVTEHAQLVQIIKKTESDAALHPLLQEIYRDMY
How it was run: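 Luciferase reporter assay in extracts of MCF-7 cells transiently transfected with a reporter carrying four copies of the human CPTI DR1-type response element, plus PPARα, RXRα and NCoR expression vectors. Cells treated 16 h with compounds at 10 μM, DMSO as solvent control. Mean of at least three experiments with SD; two-tailed paired Student's t-test against solvent.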

[2] = molecular target: T1, Peroxisome proliferator-activated receptor alpha; test: Agonist activity at human PPARalpha expressed in MCF7 cells co-transfected CPTI DR1-type RE after 6 hrs by luciferase reporter gene assay; type: functional, cell-based
How it was run: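 Luciferase reporter assay in extracts of MCF-7 cells transiently transfected with a human CPTI DR1-type response element reporter (four copies), plus PPARα, RXRα and NCoR vectors. Cells exposed 6 h to compounds at 10 μM, DMSO as solvent control. Basal and ligand-induced activity recorded.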

Cannabinoid receptor 1 = Cannabinoid receptor 1 (Homo sapiens, UniProt P21554); test: Displacement of [3H]-CP55940 from CB1 receptor after 90 mins by liquid scintillation counting
[3] = molecular target: Cannabinoid receptor 1 (Mus musculus) (UniProt P47746); test: Agonist activity at CB1 receptor in ICR mouse vas deferens assessed as inhibition of amplitude of electrically-stimulated muscle contraction at 10^-7 to 1.8 x 10^-5 M relative to control; type: functional, tissue-based
How it was run: (§1)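 Mouse vas deferens, electrically stimulated nerve-smooth muscle preparation. Compounds tested at 10^-7 to 1.8 × 10^-5 M for effects on the nonstimulated basal recording and on the amplitude of electrically evoked contractions. Read-out was % inhibition of evoked contraction compared with vehicle.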

[4] = molecular target: Cannabinoid receptor 1 (Mus musculus) (UniProt P47746); test: Antagonist activity at CB1 receptor in ICR mouse vas deferens assessed as inhibition of ACEA-stimulated electrically-induced muscle contraction at 10^-6 M; type: functional, tissue-based
How it was run: (§2)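 Mouse vas deferens under electrical stimulation. Tissues were preincubated with compound at 10^-6 or 2 × 10^-6 M, then increasing concentrations of the CB1 agonist ACEA were added. Mean ± SEM, n = 6–8.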

[5] = molecular target: Cannabinoid receptor 1 (Mus musculus) (UniProt P47746); test: Antagonist activity at CB1 receptor in ICR mouse vas deferens assessed as inhibition of ACEA-stimulated electrically-induced muscle contraction at 2 x 10^-6 M; type: functional, tissue-based; how it was run: as §2
[6] = molecular target: Cannabinoid receptor 2 (Mus musculus) (UniProt P47936); test: Antagonist activity at CB2 receptor in ICR mouse vas deferens assessed as inhibition of JWH-015-stimulated electrically-induced muscle contraction; type: functional, tissue-based
[7] = molecular target: Cannabinoid receptor 1 (Mus musculus) (UniProt P47746); test: Agonist activity at CB1 receptor in ICR mouse vas deferens assessed as effect on amplitude of nonstimulated muscle contraction at 10^-7 to 1.8 x 10^-5 M relative to control; type: functional, tissue-based; how it was run: as §1
Rattus norvegicus = test: Inhibition of food intake in Wistar rat at 0.03 to 3 mg/kg, ip after 30 to 240 mins; type: functional, organism-based
[8] = molecular target: Cannabinoid receptor 2 (Homo sapiens) (UniProt P34972); test: Displacement of [3H]-CP55940 from CB2 receptor after 90 mins by liquid scintillation counting
Chain of Cannabinoid receptor 2 (Homo sapiens) (P34972 whole entry): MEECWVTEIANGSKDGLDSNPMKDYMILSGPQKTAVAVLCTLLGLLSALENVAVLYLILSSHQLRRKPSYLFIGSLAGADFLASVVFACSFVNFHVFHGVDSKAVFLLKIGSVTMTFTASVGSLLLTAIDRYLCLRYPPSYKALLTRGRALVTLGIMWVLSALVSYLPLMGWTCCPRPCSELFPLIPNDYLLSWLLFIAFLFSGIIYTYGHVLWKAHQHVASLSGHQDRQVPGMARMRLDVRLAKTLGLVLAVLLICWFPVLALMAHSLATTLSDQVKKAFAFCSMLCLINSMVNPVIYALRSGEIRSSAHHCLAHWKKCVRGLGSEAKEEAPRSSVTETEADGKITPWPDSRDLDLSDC

Chain of Cannabinoid receptor 1 (Mus musculus) (P47746 whole entry): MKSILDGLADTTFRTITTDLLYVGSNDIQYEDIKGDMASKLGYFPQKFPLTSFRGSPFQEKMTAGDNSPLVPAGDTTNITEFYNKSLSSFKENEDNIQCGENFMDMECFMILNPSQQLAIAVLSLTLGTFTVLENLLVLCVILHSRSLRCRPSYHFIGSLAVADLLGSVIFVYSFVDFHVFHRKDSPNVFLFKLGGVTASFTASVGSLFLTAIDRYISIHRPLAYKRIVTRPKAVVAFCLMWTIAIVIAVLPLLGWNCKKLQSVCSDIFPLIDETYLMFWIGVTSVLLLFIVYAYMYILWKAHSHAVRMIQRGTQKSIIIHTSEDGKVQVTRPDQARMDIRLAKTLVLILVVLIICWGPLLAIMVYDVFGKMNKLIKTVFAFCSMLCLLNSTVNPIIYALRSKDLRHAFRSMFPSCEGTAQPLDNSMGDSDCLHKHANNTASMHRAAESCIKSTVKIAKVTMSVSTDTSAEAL
Chain of Cannabinoid receptor 1 (P21554 whole entry): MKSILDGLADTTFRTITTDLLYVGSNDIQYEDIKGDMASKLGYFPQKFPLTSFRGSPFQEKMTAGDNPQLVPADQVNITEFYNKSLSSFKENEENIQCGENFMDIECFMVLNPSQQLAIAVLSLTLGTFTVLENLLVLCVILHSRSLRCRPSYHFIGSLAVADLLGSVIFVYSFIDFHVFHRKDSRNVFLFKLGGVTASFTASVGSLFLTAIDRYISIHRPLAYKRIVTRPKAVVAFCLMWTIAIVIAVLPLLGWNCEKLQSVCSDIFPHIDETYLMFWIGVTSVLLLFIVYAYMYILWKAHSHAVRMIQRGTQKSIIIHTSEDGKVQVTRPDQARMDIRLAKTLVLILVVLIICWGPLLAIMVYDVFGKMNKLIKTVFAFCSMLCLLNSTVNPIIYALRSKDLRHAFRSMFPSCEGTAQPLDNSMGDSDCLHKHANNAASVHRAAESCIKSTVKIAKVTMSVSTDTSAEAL
Chain of Cannabinoid receptor 2 (Mus musculus) (P47936 whole entry): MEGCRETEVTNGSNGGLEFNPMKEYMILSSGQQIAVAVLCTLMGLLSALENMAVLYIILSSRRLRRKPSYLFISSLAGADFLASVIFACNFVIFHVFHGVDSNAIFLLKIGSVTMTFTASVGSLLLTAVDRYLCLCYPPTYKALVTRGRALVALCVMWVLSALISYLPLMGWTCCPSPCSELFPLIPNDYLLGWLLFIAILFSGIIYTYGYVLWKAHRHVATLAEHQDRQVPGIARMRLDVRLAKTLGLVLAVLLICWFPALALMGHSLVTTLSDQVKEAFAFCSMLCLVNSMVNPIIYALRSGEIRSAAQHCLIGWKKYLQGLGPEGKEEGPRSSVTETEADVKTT

Row | SMILES | EC50 [1] | EC50 [2] | Ki (Cannabinoid receptor 1) | inhibition [3] | Activity [4] | Activity [5] | Activity [6] | Activity [7] | inhibition [4] | Activity [8] | inhibition (Rattus norvegicus)
1 | Cc1c(C(=O)Nc2cccc(O)c2)nn(-c2ccc(Cl)cc2Cl)c1-c1ccc(Cl)cc1 | 989 nM | 887 nM | 52 nM |  |  |  |  |  |  |  | 
2 | Cc1c(C(=O)NN2CCCCC2)nn(-c2ccc(Cl)cc2Cl)c1-c1ccc(I)cc1 |  |  |  |  |  |  |  |  | Active |  | 
3 | CCCCCCCC/C=C\CCCCCCCC(=O)NCCO [OLEOYLETHANOLAMIDE] | 152 nM | 185 nM |  |  |  |  |  |  |  |  | 
4 | CCOC(=O)C(C)(C)Oc1ccc(NC(=O)c2nn(-c3ccc(Cl)cc3Cl)c(-c3ccc(Cl)cc3)c2C)cc1 |  | 1480 nM | 109 nM |  |  |  |  |  |  | inactive | 

The next lines start with results.

Row | EC50 [1] | EC50 [2] | Ki (Cannabinoid receptor 1) | inhibition [3] | Activity [4] | Activity [5] | Activity [6] | Activity [7] | inhibition [4] | Activity [8] | SMILES | inhibition (Rattus norvegicus)
5 |  | 971 nM | 4.6 nM | < 10% | Active | Active | Active | inactive |  |  | Cc1c(C(=O)Nc2ccc(O)cc2)nn(-c2ccc(Cl)cc2Cl)c1-c1ccc(Cl)cc1 | inactive
6 | 743 nM | 856 nM | 65 nM | < 10% | Active | Active | inactive | inactive |  |  | CCOC(=O)C(C)(C)Oc1cccc(NC(=O)c2nn(-c3ccc(Cl)cc3Cl)c(-c3ccc(Cl)cc3)c2C)c1 | inactive
